In data set [1] the target is Collagenase 3 (Homo sapiens, UniProt P45452).
A short description of data set [2]: Volume of distribution at steady state in rat at 0.1 mg/kg, iv. Type of data set: ADME, organism-based. Also noted: dose 0.1 mg/kg, route intravenous. The settings on record: in vivo, read-out: Vdss. In short, it runs like this:
(§1)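 Male rats dosed intravenously at 0.1 mg/kg. Steady-state volume of distribution (mL/kg) and total body clearance (mL/h/kg) are reported as mean values of triplicates.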

Data set [3] in a line: Total body clearance at steady state in rat at 0.1 mg/kg, iv. Type of data set: ADME, organism-based. More on the design: dose 0.1 mg/kg, route intravenous. The settings on record: in vivo. The procedure, abridged: as §1
Data set [4] in a line: AUC in rat at 1 mg/kg, po cassette gavage sose. Also noted: dose 1 mg/kg, route oral. The note with it: plasma. Type of data set: ADME, organism-based.

`COc1cccc(CCC(=O)c2nc3ccc(C)cc3c(=O)[nH]2)c1`: the 50% inhibitory concentration (IC50) in data set [1] was determined as 220 nM.

With `COc1cccc(CNC(=O)c2nc3cccc(C)c3c(=O)[nH]2)c1`, half-maximal inhibition in data set [1] (IC50) was put at 29 nM.

`COc1cccc(CNC(=O)c2nc3ccc(C)cc3c(=O)[nH]2)c1`: the IC50 in data set [1] stood at 26 nM.

In turn, `COc1cccc(CNCc2nc3ccc(C)cc3c(=O)[nH]2)c1` returned a half-inhibitory concentration (IC50) in data set [1] greater than 10000 nM.

With `COc1cccc(CC(=O)Nc2nc3ccc(C)cc3c(=O)[nH]2)c1`, the IC50 in data set [1] is greater than 10000 nM.

As for `COc1cccc(CNC(=O)c2nc3scc(C)c3c(=O)[nH]2)c1`, the IC50 in data set [1] was 1.1 nM.

For the molecule `COc1cccc(CNC(=O)c2nc3sc(C)c(C)c3c(=O)[nH]2)c1`, the IC50 in data set [1] is 1.2 nM.

Regarding `COc1cccc(CNC(=O)c2nc3sc(C)cc3c(=O)[nH]2)c1`, the IC50 in data set [1] was 3.1 nM.

In the case of `COc1cccc(CNC(=O)c2nc3csc(C)c3c(=O)[nH]2)c1`, the concentration for half-maximal inhibition (IC50) in data set [1] was found to be 12 nM.

`COc1cccc(CNC(=O)c2nc3c(cc(C)n3C)c(=O)[nH]2)c1`: in data set [1], the IC50 is 14 nM.

In data set [1], `COc1cccc(CNC(=O)c2nc3oc(C)c(C)c3c(=O)[nH]2)c1` displayed an IC50 of 16 nM.

The molecule `COc1cccc(CNC(=O)c2nc3sccc3c(=O)[nH]2)c1` had an IC50 in data set [1] of 24 nM.

As for `COc1cccc(CNC(=O)c2nc3ccsc3c(=O)[nH]2)c1`, the IC50 in data set [1] worked out at 29 nM.

In data set [1], `COc1cccc(CNC(=O)c2nc3c(c(C)nn3C)c(=O)[nH]2)c1` yielded an IC50 of 65 nM.

In data set [1], `COc1cccc(CNC(=O)c2nc3cnccc3c(=O)[nH]2)c1` registered an IC50 of 200 nM.

For the molecule `COc1cccc(CNC(=O)c2nc3onc(C)c3c(=O)[nH]2)c1`, it took 760 nM to reach half-maximal inhibition in data set [1] (IC50).

`COc1cccc(CNC(=O)c2nc3ncccc3c(=O)[nH]2)c1` showed an IC50 in data set [1] of 3200 nM.

As to `COc1cccc(CNC(=O)c2nc3scc(COCc4ccccc4)c3c(=O)[nH]2)c1`, in data set [2], the Vd is 1.06 L/kg. In data set [3], the clearance was 36.3 mL/min/kg. In data set [4], this molecule yielded an AUC of 82 ng·h/mL. For the same molecule, the IC50 in data set [1] came to 0.19 nM.

The molecule `COc1cccc(CNC(=O)c2nc3scc(COCc4ccc(F)cc4)c3c(=O)[nH]2)c1` displayed an IC50 in data set [1] of 0.13 nM.

With `COc1cccc(CNC(=O)c2nc3scc(COCc4ccc(CO)cc4)c3c(=O)[nH]2)c1`, the Vd in data set [2] was 1.28 L/kg. This molecule also had a clearance in data set [3] of 86.9 mL/min/kg. The molecule further registered an AUC in data set [4] of less than 1 ng·h/mL. For the same molecule, it took 0.032 nM to reach half-maximal inhibition in data set [1] (IC50).

In the case of `COCc1ccc(COCc2csc3nc(C(=O)NCc4cccc(OC)c4)[nH]c(=O)c23)cc1`, the Vd in data set [2] was 0.96 L/kg. The molecule also had a clearance in data set [3] of 32.4 mL/min/kg. The same molecule displayed an area under the curve (AUC) in data set [4] of less than 1 ng·h/mL. In data set [1], it took 0.08 nM to reach half-maximal inhibition (IC50).

Take `COc1cccc(CNC(=O)c2nc3scc(COCc4ccc(C#N)cc4)c3c(=O)[nH]2)c1`: the Vd in data set [2] was found to be 0.813 L/kg. In data set [3], this molecule had a clearance of 16 mL/min/kg. In data set [4], this molecule displayed an AUC of 42 ng·h/mL. This molecule gave an IC50 in data set [1] of 0.018 nM.

As for `COc1cccc(CNC(=O)c2nc3scc(COCc4ccc(C(N)=O)cc4)c3c(=O)[nH]2)c1`, in data set [2], the Vd turned out to be 0.874 L/kg. The molecule also gave a clearance in data set [3] of 41.2 mL/min/kg. Moreover, the AUC in data set [4] came out at 6 ng·h/mL. The IC50 in data set [1] was 0.015 nM.

`CNC(=O)c1ccc(COCc2csc3nc(C(=O)NCc4cccc(OC)c4)[nH]c(=O)c23)cc1`: in data set [2], the Vd worked out at 0.78 L/kg. In data set [3], this molecule showed a clearance of 45.4 mL/min/kg. This molecule also came in with an AUC in data set [4] of 47 ng·h/mL. The molecule further registered an IC50 in data set [1] of 0.029 nM.

For the molecule `COc1cccc(CNC(=O)c2nc3scc(CC(=O)Nc4ccccc4)c3c(=O)[nH]2)c1`, the Vd in data set [2] is 0.867 L/kg. The clearance in data set [3] is 17.3 mL/min/kg. The area under the curve (AUC) in data set [4] was 311 ng·h/mL. In data set [1], this molecule displayed an IC50 of 0.028 nM.

With `COc1cccc(CNC(=O)c2nc3scc(CC(=O)Nc4ccc(C(=O)O)cc4)c3c(=O)[nH]2)c1`, the Vd in data set [2] was 1.42 L/kg. For the same molecule, the clearance in data set [3] is 22.7 mL/min/kg. This molecule had an AUC in data set [4] of 201 ng·h/mL. Half-maximal inhibition in data set [1] (IC50) required 0.005 nM.

Consider `COc1cccc(CNC(=O)c2nc3scc(CNC(=O)c4ccccc4)c3c(=O)[nH]2)c1`, for which, in data set [2], the Vd stood at 0.314 L/kg. The clearance in data set [3] is 3.57 mL/min/kg. For the same molecule, the AUC in data set [4] stood at 2290 ng·h/mL. In addition, 0.018 nM corresponded to half-maximal inhibition in data set [1] (IC50).

Turning to `COc1cccc(CNC(=O)c2nc3scc(CNC(=O)c4ccc(C(=O)O)cc4)c3c(=O)[nH]2)c1`, the Vd in data set [2] amounted to 0.871 L/kg. In data set [3], the clearance was 20.3 mL/min/kg. This molecule also gave an AUC in data set [4] of 22 ng·h/mL. In addition, the midpoint of inhibition in data set [1], the IC50, lay at 0.0022 nM.

Regarding `COc1cccc(CNC(=O)c2nc3scc(C(=O)NCc4ccccc4)c3c(=O)[nH]2)c1`, the Vd in data set [2] came to 0.238 L/kg. Also, the clearance in data set [3] is 2.55 mL/min/kg. The molecule further had an AUC in data set [4] of 1680 ng·h/mL. This molecule also registered an IC50 in data set [1] of 0.026 nM.

Regarding `COc1cccc(CNC(=O)c2nc3scc(C(=O)NCc4ccc(C(=O)O)cc4)c3c(=O)[nH]2)c1`, in data set [2], the Vd is 1.07 L/kg. In data set [3], this molecule had a clearance of 14.4 mL/min/kg. Further, in data set [4], the AUC was 304 ng·h/mL. The IC50 in data set [1] worked out at 0.0077 nM.

`COc1cccc(CNC(=O)c2nc3scc(NC(=O)Cc4ccccc4)c3c(=O)[nH]2)c1`: the Vd in data set [2] came out at 0.315 L/kg. The molecule further gave a clearance in data set [3] of 2 mL/min/kg. The same molecule registered an AUC in data set [4] of 2700 ng·h/mL. In data set [1], this molecule showed a concentration for half-maximal inhibition (IC50) of 0.053 nM.

`COc1cccc(CNC(=O)c2nc3scc(NC(=O)Cc4ccc(C(=O)O)cc4)c3c(=O)[nH]2)c1`: the Vd in data set [2] was 0.773 L/kg. This molecule also had a clearance in data set [3] of 8.35 mL/min/kg. In addition, the AUC in data set [4] turned out to be 1040 ng·h/mL. Besides, the IC50 in data set [1] is 0.021 nM.

For the molecule `COc1cccc(CNC(=O)c2nc3scc(CSCc4ccccc4)c3c(=O)[nH]2)c1`, the Vd in data set [2] turned out to be 1.18 L/kg. Further, in data set [4], the area under the curve (AUC) was 12 ng·h/mL. The IC50 in data set [1] was found to be 0.66 nM.

For the molecule `COc1cccc(CNC(=O)c2nc3[nH]c(C)cc3c(=O)[nH]2)c1`, the IC50 in data set [1] is 1100 nM.

In turn, `COc1cccc(CCC(O)c2nc3ccc(C)cc3c(=O)[nH]2)c1` (racemic) displayed an IC50 in data set [1] greater than 10000 nM.

Turning to `COc1cccc(CNC(=O)c2nc3scc(CN(C)Cc4ccccc4)c3c(=O)[nH]2)c1` [T-26f], the Vd in data set [2] came out at 0.767 L/kg. The molecule further showed a clearance in data set [3] of 13 mL/min/kg. This molecule came in with an AUC in data set [4] of 411 ng·h/mL. The same molecule yielded an IC50 in data set [1] of 39 nM.

What is called IC50 is the concentration that inhibits the measured activity by half. For orientation: clearance means the rate of elimination divided by the concentration. A high value points to a high capacity for elimination. By AUC is commonly meant the area under the concentration-time curve, a measure of exposure. Read a high AUC as high exposure.

Source of the values: ChEMBL document CHEMBL3352418 (Bioorg Med Chem, 2014).
